The test system of series [1] is Mus musculus. Put plainly: Neurotoxicity in Swiss albino CF1 mouse assessed as decrease in locomotor activity at 30 mg/kg, ip after 0.5 hrs postdose. The class given is toxicity, organism-based. More on the design: dose 30 mg/kg, route intraperitoneal; scale not given: the % may be the effect or the level left. The settings on record: in vivo. In outline: (§1)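 Compounds in 30% PEG 200 were given i.p. at 30 mg/kg to male Swiss albino CF-1 mice. Locomotor activity was scored digitally in an actophotometer for 10 min, 24 h before dosing and again 0.5 h and 4 h after. The value is the % decrease against the pre-treatment score, as mean ± SEM, with Student's t test at p < 0.05.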

The test system of series [2] is Mus musculus. Put plainly: Neurotoxicity in Swiss albino CF1 mouse assessed as minimal motor deficit at 30 to 300 mg/kg, ip after 4 hrs by rotarod test. The class given is toxicity, organism-based. More on the design: dose 30-300 mg/kg, route intraperitoneal. The settings on record: in vivo. In outline: (§2)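 Mice (male Swiss albino CF-1, groups of 5) were trained on an accelerating rotarod at 10 rpm with a 3.2 cm rod and had to stay on for two consecutive 90 s trials. Trained animals then received 30, 100 or 300 mg/kg i.p. Deficit was inability to stay on the rod for at least 1 min in each of three trials, checked at 0.5 h and 4 h. The value is the minimal dose giving deficit in 50% or more of the animals.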
(The rotarod test checks motor coordination on a turning rod.)

Series [3] deals with Mus musculus. The series can be described thus: Anticonvulsant activity in Swiss albino CF1 mouse assessed as protection against maximal electroshock-induced seizures at 30 to 300 mg/kg, ip after 4 hrs postdose. The class given is functional, organism-based. In outline:
(§3)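 Male Swiss albino CF-1 mice, 20–30 g. Compounds were suspended in 0.5% methyl cellulose and given i.p. at 0.01 mL/g, at 30, 100 and 300 mg/kg. MES and sc PTZ seizure tests followed reported procedures at 0.5 h and 4 h post-dose. The value is the minimal dose protecting 50% or more of the animals.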
A general note: The maximal electroshock test induces tonic seizures with an electrical stimulus.

Series [4] concerns Mus musculus. The series can be described thus: Neurotoxicity in Swiss albino CF1 mouse assessed as minimal motor deficit at 30 to 300 mg/kg, ip after 0.5 hrs by rotarod test. To be noted: in vivo. The class given is toxicity, organism-based. More on the design: dose 30-300 mg/kg, route intraperitoneal. In outline: as §2
The test system of series [5] is Mus musculus. Put plainly: Neurotoxicity in Swiss albino CF1 mouse assessed as decrease in locomotor activity at 30 mg/kg, ip after 4 hrs postdose. It is filed as toxicity, organism-based. Also on record: dose 30 mg/kg, route intraperitoneal; scale not given: the % may be the effect or the level left. The settings on record: in vivo. In outline: as §1
Series [6] is described as follows: Octanol-phosphate buffer partition coefficient, log P of the compound at 5 mg after 24 hrs by UV spectroscopic analysis. It is filed as physicochemical. In a few lines:
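Octanol/phosphate buffer partition at room temperature. 5 mg of drug was added to 10 mL octanol plus 10 mL buffer and shaken mechanically for 24 h. The mixture was left to equilibrate for 6 h, and the phases were separated and membrane-filtered. Drug in the aqueous phase was quantified by UV spectroscopy.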

Series [7] deals with Mus musculus. The series can be described thus: Anticonvulsant activity in Swiss albino CF1 mouse assessed as protection against subcutaneous pentylenetetrazole-induced seizures at 30 to 300 mg/kg, ip after 4 hrs postdose. It is filed as functional, organism-based. In a few lines: as §3
Series [8] relates to Mus musculus. Put plainly: Anticonvulsant activity in ip dosed Swiss albino CF1 mouse assessed as protection against maximal electroshock-induced seizures after 0.5 hrs. The class given is functional. To be noted: read-out: MED. In outline: as §3
Series [9] has as its system Mus musculus. Put plainly: Anticonvulsant activity in Swiss albino CF1 mouse assessed as protection against subcutaneous pentylenetetrazole-induced seizures at 30 to 300 mg/kg, ip after 0.5 hrs postdose. It is filed as functional, organism-based. In a few lines: as §3

The source made the active and inactive calls. The calls are words filed in the database; no cut-off is given here.

One may read the logP as the decadic logarithm of the partition coefficient of the neutral form, usually between octanol and water. For `O=C(CN1C(=O)c2ccccc2C1=O)NN1C(=O)CSC1c1ccco1` (centres undefined), the Activity in series [1] was 5.14%; in series [2], “Non-toxic”; in [4], “Non-toxic”; in [5], 11.64%. The result in series [3], in series [7] and in [9] was inactive. The compound also gave a logP at 24 h in series [6] of 1.13. Also, in series [8], the minimal effective dose turned out to be 100 mg/kg.

(Values after ChEMBL document CHEMBL1909502, “Design and synthesis of 2-(1, 3-dioxoisoindolin-2-yl)-N-(4-oxo-2-substitutedthiazolidin-3-yl) acetamide derivatives as potential anticonvulsant agents” (Eur J Med Chem, 2011).)
